Results as given in ChEMBL document CHEMBL1153051, “Peperomins as anti-inflammatory agents that inhibit the NF-kappaB signaling pathway” (Bioorg Med Chem Lett, 2009).
Activity calls are given as the source filed them. The calls are words filed in the database; no cut-off is given here.

Tests used:
[1] = target: T1, Inhibitor of nuclear factor kappa-B kinase subunit beta (Homo sapiens) (UniProt O14920); test: Inhibition of human FLAG-tagged IKK-beta expressed in HEK293 cells at 50 uM by Western blot analysis in presence of ATP; type: cell-based
T1 sequence (whole entry): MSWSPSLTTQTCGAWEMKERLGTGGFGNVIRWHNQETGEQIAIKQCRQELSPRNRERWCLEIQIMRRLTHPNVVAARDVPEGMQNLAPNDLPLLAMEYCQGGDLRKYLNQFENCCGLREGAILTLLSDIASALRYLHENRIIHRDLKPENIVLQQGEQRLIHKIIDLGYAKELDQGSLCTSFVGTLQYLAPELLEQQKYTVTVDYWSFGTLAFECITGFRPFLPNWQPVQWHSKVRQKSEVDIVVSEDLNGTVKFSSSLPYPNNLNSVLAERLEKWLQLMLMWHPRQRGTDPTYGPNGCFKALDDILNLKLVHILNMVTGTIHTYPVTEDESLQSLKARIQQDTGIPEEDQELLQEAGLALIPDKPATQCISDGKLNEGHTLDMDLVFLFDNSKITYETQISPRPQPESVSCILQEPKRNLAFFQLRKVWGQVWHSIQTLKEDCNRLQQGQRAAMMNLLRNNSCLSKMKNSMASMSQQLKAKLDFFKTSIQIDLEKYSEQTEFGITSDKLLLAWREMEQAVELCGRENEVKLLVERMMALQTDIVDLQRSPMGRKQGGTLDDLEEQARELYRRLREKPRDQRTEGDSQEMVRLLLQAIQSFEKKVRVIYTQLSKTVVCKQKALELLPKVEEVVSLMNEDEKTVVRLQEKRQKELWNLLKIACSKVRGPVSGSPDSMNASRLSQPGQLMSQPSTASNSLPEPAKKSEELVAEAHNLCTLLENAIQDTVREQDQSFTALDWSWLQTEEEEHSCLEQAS
Procedure, shortened: (§1)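 FLAG-IKKβ was transiently overexpressed in HEK293 cells for 24 h, then immunoprecipitated with anti-FLAG antibody. Precipitates were incubated with or without compound before the kinase reaction, and the phosphorylated product was read out by Western blot.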

[2] = tested on: A549; test: Antiinflammatory activity in human A549 cells assessed as reduction of TNF-alpha-induced cell surface ICAM1 expression upto 100 uM preincubated for 1 hr before TNFalpha challenge measured after 6 hrs by Western blot analysis; type: functional, cell-based
Procedure, shortened: (§2)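 A549 cells pretreated 1 h with peperomins at various concentrations, then TNF-α (2.5 ng/mL) or IL-1 (0.25 ng/mL) added for 6 h with compound still present. Whole-cell lysates were Western blotted for ICAM-1, with β-actin as loading control.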

[3] = tested on: A549; test: Antiinflammatory activity in human A549 cells assessed as reduction of IL1-induced cell surface ICAM1 expression upto 100 uM preincubated for 1 hr before IL1 challenge measured after 6 hrs by Western blot analysis; type: functional, cell-based; procedure, shortened: as §2
[4] = tested on: A549; test: Reduction of IL1-induced COX2 expression in human A549 cells at 100 uM preincubated for 1 hr before IL1 challenge measured after 6 hrs by Western blot analysis; type: functional, cell-based
Procedure, shortened: (§3)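 Cox-2 protein was Western blotted in A549 cells, with β-actin as loading control. Cells were pretreated 1 h with compound at various concentrations, then exposed 6 h to TNF-α (2.5 ng/mL) or IL-1 (0.25 ng/mL) in its continued presence.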

[5] = tested on: A549; test: Antiinflammatory activity in human A549 cells assessed as reduction of TNF-alpha-induced increase in cell surface ICAM1 expression upto 100 uM preincubated for 1 hr before TNFalpha challenge measured after 6 hrs by ELISA; type: functional, cell-based
Procedure, shortened: (§4)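 Cell ELISA of surface ICAM-1 on A549 cells. Cells were pretreated 1 h across a concentration series, then stimulated 6 h with TNF-α (2.5 ng/mL) or IL-1 (0.25 ng/mL) with compound present. Values are means ± SD of triplicate cultures.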

[6] = tested on: A549; test: Antiinflammatory activity in human A549 cells assessed as reduction of IL1-induced increase in cell surface ICAM1 expression upto 100 uM preincubated for 1 hr before IL1 challenge measured after 6 hrs by ELISA; type: functional, cell-based; procedure, shortened: as §4
[7] = tested on: A549; test: Antiinflammatory activity in human A549 cells assessed as reduction of IL1-induced increase in cell surface ICAM1 expression preincubated for 1 hr before IL1 challenge measured after 6 hrs by ELISA; type: functional, cell-based; procedure, shortened: as §4
[8] = tested on: MCF7; test: Antiinflammatory activity in human MCF7 cells assessed as inhibition of TNF-alpha-induced cell surface ICAM1 expression upto 100 uM preincubated for 1 hr before TNFalpha challenge measured after 6 hrs by ELISA; type: functional, cell-based
[9] = tested on: MCF7; test: Antiinflammatory activity in human MCF7 cells assessed as inhibition of IL1-induced cell surface ICAM1 expression upto 100 uM preincubated for 1 hr before IL1 challenge measured after 6 hrs by ELISA; type: functional, cell-based
[10] = tested on: MCF7; test: Cytotoxicity against human MCF7 cells upto 100 uM after 6 hrs by MTT assay; type: cell-based; details: mcf7, 6 h
[11] = tested on: A549; test: Cytotoxicity against human A549 cells upto 100 uM after 6 hrs by MTT assay; type: cell-based; details: a549, 6 h
Procedure, shortened: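 A549 viability by MTT after 6 h exposure to a range of compound concentrations, no cytokine. Viability given as %, means ± SD of triplicate cultures.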

[12] = tested on: A549; test: Antiinflammatory activity in human A549 cells assessed as substantial decrease in TNF-alpha-induced cell surface ICAM1 expression at > 10 uM preincubated for 1 hr before TNFalpha challenge measured after 6 hrs by Western blot analysis; type: functional, cell-based; procedure, shortened: as §2
[13] = tested on: A549; test: Antiinflammatory activity in human A549 cells assessed as substantial decrease in IL1-induced cell surface ICAM1 expression at > 10 uM preincubated for 1 hr before IL1 challenge measured after 6 hrs by Western blot analysis; type: functional, cell-based; procedure, shortened: as §2
[14] = tested on: A549; test: Antiinflammatory activity in human A549 cells assessed as complete decrease in TNF-alpha-induced cell surface ICAM1 expression at 100 uM preincubated for 1 hr before TNFalpha challenge measured after 6 hrs by Western blot analysis; type: functional, cell-based; procedure, shortened: as §2
[15] = tested on: A549; test: Antiinflammatory activity in human A549 cells assessed as complete decrease in IL1-induced cell surface ICAM1 expression at 100 uM preincubated for 1 hr before IL1 challenge measured after 6 hrs by Western blot analysis; type: functional, cell-based; procedure, shortened: as §2
[16] = tested on: A549; test: Reduction of TNF-alpha-induced COX2 expression in human A549 cells at 100 uM preincubated for 1 hr before TNFalpha challenge measured after 6 hrs by Western blot analysis; type: functional, cell-based; procedure, shortened: as §3
[17] = target: T2, Inhibitor of nuclear factor kappa-B kinase subunit alpha (Homo sapiens) (UniProt O15111); test: Inhibition of N-terminal GST-fused human IkappaBalpha (1 to 54) expressed in Escherichia coli BL21
T2 sequence (whole entry): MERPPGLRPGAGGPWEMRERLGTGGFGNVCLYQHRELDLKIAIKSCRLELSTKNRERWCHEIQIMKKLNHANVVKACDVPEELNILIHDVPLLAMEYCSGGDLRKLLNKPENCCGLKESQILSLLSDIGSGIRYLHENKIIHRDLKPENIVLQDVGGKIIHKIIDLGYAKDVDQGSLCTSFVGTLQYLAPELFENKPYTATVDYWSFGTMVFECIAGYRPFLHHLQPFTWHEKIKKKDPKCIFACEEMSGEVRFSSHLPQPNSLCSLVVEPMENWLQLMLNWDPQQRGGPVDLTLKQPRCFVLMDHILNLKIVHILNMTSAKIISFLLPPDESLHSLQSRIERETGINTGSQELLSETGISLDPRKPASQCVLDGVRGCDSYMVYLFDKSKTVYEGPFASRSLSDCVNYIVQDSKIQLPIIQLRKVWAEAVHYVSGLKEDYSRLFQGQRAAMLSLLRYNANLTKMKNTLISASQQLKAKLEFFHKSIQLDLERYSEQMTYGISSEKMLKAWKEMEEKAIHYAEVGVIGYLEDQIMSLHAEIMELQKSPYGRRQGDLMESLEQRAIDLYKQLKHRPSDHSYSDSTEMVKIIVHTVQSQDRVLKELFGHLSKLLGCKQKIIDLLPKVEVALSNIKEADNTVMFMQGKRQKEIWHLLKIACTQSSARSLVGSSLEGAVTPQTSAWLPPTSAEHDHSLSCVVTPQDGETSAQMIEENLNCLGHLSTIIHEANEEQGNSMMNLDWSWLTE
Procedure, shortened: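 IKK complex was immunoprecipitated with anti-IKKα from A549 cells. Cells were pretreated 1 h with compound, then given TNF-α (2.5 ng/mL) for 15 min. Precipitates phosphorylated GST-IκBα(1–54) with or without ATP (10 µM). Phospho-substrate was detected by Western blot with anti-phospho-IκB antibody, with bands quantified relative to IKKα.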

[18] = target: T1, Inhibitor of nuclear factor kappa-B kinase subunit beta (Homo sapiens); test: Inhibition of human FLAG-tagged IKK-beta expressed in HEK293 cells at 0.1 to 100 uM by Western blot analysis in presence of ATP; type: cell-based; procedure, shortened: as §1
[19] = tested on: A549; test: Antiinflammatory activity in human A549 cells assessed as reduction of TNF-alpha-induced increase in cell surface ICAM1 expression preincubated for 1 hr before TNFalpha challenge measured after 6 hrs by ELISA; type: functional, cell-based; procedure, shortened: as §4
[20] = target: T3, NF-kappa-B inhibitor alpha (Homo sapiens) (UniProt P25963); test: Inhibition of IL1-stimulated IkappaBalpha degradation in human A549 cells at 0.1 to 100 uM preincubated for 1 hr before IL1 challenge measured after 10 mins by Western blot analysis; type: cell-based
T3 sequence (whole entry): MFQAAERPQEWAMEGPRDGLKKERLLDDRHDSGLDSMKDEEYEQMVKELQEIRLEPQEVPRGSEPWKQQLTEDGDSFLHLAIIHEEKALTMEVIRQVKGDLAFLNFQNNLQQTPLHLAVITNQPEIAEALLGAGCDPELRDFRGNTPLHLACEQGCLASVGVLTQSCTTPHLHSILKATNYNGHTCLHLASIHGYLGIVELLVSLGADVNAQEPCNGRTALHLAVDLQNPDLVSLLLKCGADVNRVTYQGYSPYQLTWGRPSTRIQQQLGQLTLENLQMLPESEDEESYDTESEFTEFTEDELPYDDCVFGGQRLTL

[21] = tested on: A549; test: Inhibition of TNF-alpha-induced IKKalpha expression in human A549 cells at 100 uM preincubated for 1 hr before TNFalpha challenge measured after 5 to 30 mins by Western blot analysis; type: functional, cell-based
[22] = tested on: A549; test: Inhibition of IL1-induced IKKalpha expression in human A549 cells at 100 uM preincubated for 1 hr before IL1 challenge measured after 5 to 30 mins by Western blot analysis; type: functional, cell-based
[23] = tested on: A549; test: Inhibition of TNF-alpha-induced IKK-beta expression in human A549 cells at 100 uM preincubated for 1 hr before TNFalpha challenge measured after 5 to 30 mins by Western blot analysis; type: functional, cell-based
[24] = tested on: A549; test: Inhibition of IL1-induced IKK-beta expression in human A549 cells at 100 uM preincubated for 1 hr before IL1 challenge measured after 5 to 30 mins by Western blot analysis; type: functional, cell-based
[25] = tested on: A549; test: Selectivity for inhibition of TNF-alpha-induced cell surface ICAM1 expression over inhibition of TNF-alpha-induced COX2 expression in human A549 cells; type: functional
[26] = tested on: A549; test: Selectivity for inhibition of IL1-induced cell surface ICAM1 expression over inhibition of IL1-induced COX2 expression in human A549 cells; type: functional
[27] = target: T3, NF-kappa-B inhibitor alpha (Homo sapiens); test: Inhibition of TNF-alpha-stimulated IkappaBalpha degradation in human A549 cells at 0.1 to 100 uM preincubated for 1 hr before TNFalpha challenge measured after 15 mins by Western blot analysis

Row | SMILES | Activity [2] | Activity [3] | Activity [4] | Activity [5] | Activity [6] | Activity [7] | Activity [8] | Activity [10] | Activity [11] | Activity [12] | Activity [13] | Activity [14] | Activity [15] | Activity [16] | inhibition [17] | inhibition [18] | Activity [19] | other results
1 | CCCCC/C=C/C=C1/C(=O)C=C[C@@H]1C/C=C\CCCC(=O)O | – | – | – | – | – | – | – | – | – | – | – | – | – | – | – | – | – | inhibition [1]: Active
2 | COc1cc(C(c2cc(OC)c3c(c2)OCO3)[C@@H]2COC(=O)[C@H]2C)cc2c1OCO2 | inactive | inactive | inactive | inactive | inactive | – | – | – | – | – | – | – | – | – | – | – | – | –
3 | COc1cc([C@@H](c2cc(OC)c3c(c2)OCO3)[C@@H]2COC(=O)[C@H]2C)cc(OC)c1OC | inactive | inactive | inactive | inactive | inactive | – | – | – | – | – | – | – | – | – | – | – | – | –
4 | C=C1C(=O)OC[C@H]1[C@@H](c1cc(OC)c(OC)c(OC)c1)c1cc(OC)c2c(c1)OCO2 [2,6-DIDEHYDROPEPEROMIN B] | – | – | – | – | – | Dose-dependent effect | Active | Non-toxic | Toxic | Active | Active | Active | Active | Active | Active | inactive | Dose-dependent effect | inhibition [9]: Active
5 | C=C1C(=O)OC[C@H]1C(c1cc(OC)c2c(c1)OCO2)c1cc(OC)c2c(c1)OCO2 [PEPEROMIN E] | – | – | – | – | – | Dose-dependent effect | Active | Non-toxic | Toxic | Active | Active | Active | Active | Active | Active | inactive | Dose-dependent effect | Activity [9]: Active; inhibition [20]: Active; inhibition [21]: inactive; inhibition [22]: inactive; Activity [23]: inactive; inhibition [24]: inactive; fold change (FC) [25]: 10; fold change (FC) [26]: 10; inhibition [27]: Active
